In ChEMBL document CHEMBL1137651 (Antimicrob Agents Chemother, 2007):

Assays:
Assay type in all cases: functional
[1] = system: Mycobacterium tuberculosis; assay: Antimycobacterial activity against drug-resistant Mycobacterium tuberculosis H37Rv ATCC 2517-infected hollow fiber system based in vitro pharmacokinetic-pharmacodynamic tuberculosis model assessed as rate constant for maximal bacterial kill
[2] = system: Mycobacterium tuberculosis; assay: Antimycobacterial activity against drug-resistant Mycobacterium tuberculosis H37Rv ATCC 2517-infected hollow fiber system based in vitro pharmacokinetic-pharmacodynamic tuberculosis model assessed as concentration needed to achieve 50% maximal killing rate
Summary of the method: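 Hollow-fibre system at 37°C under 5% CO2, preconditioned with drug for 3 days. Log-phase bacilli (10 ml of 10^6 CFU/ml) went into the peripheral compartment. […] Drug levels were checked centrally. Peripheral samples were taken daily for 7 days, washed twice in saline and plated on 7H10 agar for CFU.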

[3] = system: Mycobacterium tuberculosis; assay: Antimycobacterial activity against drug-resistant Mycobacterium tuberculosis H37Rv ATCC 2517-infected hollow fiber system based in vitro pharmacokinetic-pharmacodynamic tuberculosis model assessed as rate constant for maximal bacterial growth
[4] = system: Mycobacterium tuberculosis; assay: Antimycobacterial activity against drug-resistant Mycobacterium tuberculosis H37Rv ATCC 2517-infected hollow fiber system based in vitro pharmacokinetic-pharmacodynamic tuberculosis model assessed as sigmoidicity constant for microbial killing
[5] = system: Mycobacterium tuberculosis; assay: Antimycobacterial activity against drug-resistant Mycobacterium tuberculosis H37Rv ATCC 2517-infected hollow fiber system based in vitro pharmacokinetic-pharmacodynamic tuberculosis model assessed as concentration needed to achieve 50% effect on maximal growth rate
[6] = system: Mycobacterium tuberculosis; assay: Antimycobacterial activity against drug-resistant Mycobacterium tuberculosis H37Rv ATCC 2517-infected hollow fiber system based in vitro pharmacokinetic-pharmacodynamic tuberculosis model assessed as sigmoidicity constant for drug effect on microbial growth

Compound `CO[C@H]1/C=C/O[C@@]2(C)Oc3c(C)c(O)c4c(O)c(c(/C=N/N5CCN(C)CC5)c(O)c4c3C2=O)NC(=O)/C(C)=C\C=C\[C@H](C)[C@H](O)[C@@H](C)[C@@H](O)[C@@H](C)[C@H](OC(C)=O)[C@@H]1C` [RIFAMPIN] has a Kkmax [1] of 29.379 ×10⁻³ log10CFU/ml/hr, a C50k [2] of 22.405 mg/L and a Kgmax [3] of 6.195 ×10⁻³ log10CFU/ml/hr. It also gave a Hk [4] of 45.326, a C50g [5] of 2.019 mg/L and a Hg [6] of 4.542.
